Assay results gathered from unrelated publications.
Protocols differ between the studies behind these lines.
Target: Tyrosine-protein kinase Fer (FER, Homo sapiens, UniProt P16591)

| effect on | method | concentration | remaining binding | SMILES |
| --- | --- | --- | --- | --- |
| cell-free assay | competition with immobilised ligand | 0.1 µM | 99% | CS(=O)(=O)N1CCCC(NC(=O)[C@H](CCC2CCCCC2)NC(=O)c2ccc(CNC(=O)c3cnc4ccccn34)cc2)C1 (stereo partly drawn) |
| binding | competition with immobilised ligand | 0.1 µM | 100% | C[C@@H](c1ccc(-n2cnc3c(N)ncnc32)cc1)N1CCc2nn(C)c(Cc3ccccc3)c2C1=O |
| binding | competition with immobilised ligand | 1 µM | 76% | O=C(c1ccc(Nc2ncc(Cl)c(-c3cc4ccccc4s3)n2)cc1)N1CCC(N2CCCC2)CC1 |
| binding |  | 1 µM | 100% | CC1CCCN1c1nccc(-c2cnn3ncccc23)n1 (stereo not drawn) |
| binding | competition with immobilised ligand | 1 µM | 100% | COc1cnc(Nc2cccc(S(N)(=O)=O)c2)nc1N1CCN(c2ccccc2)CC1 |
| binding | competition with immobilised ligand | 10 µM | 83% | c1cncc(-c2cccc(Nc3nccc(NC4CCCCC4)n3)c2)c1 |
| binding | competition with immobilised ligand | 1 µM | 100% | O=C(c1ccc(Nc2nccc(-c3cc4ccccc4s3)n2)cc1)N1CCC(N2CCCC2)CC1 |
| cell-free assay | competition with immobilised ligand | 1 µM | 99% | CCC(=O)N[C@@H]1CC[C@H](C(=O)N(C)c2ccc(-c3nc4ccccc4o3)cc2)C1 |
| binding | competition with immobilised ligand | 1 µM | 100% | COc1cnc(Nc2cccc(S(N)(=O)=O)c2)nc1N1CCN(c2ccccc2)C(=O)C1 |
| cell-free assay | competition with immobilised ligand | 1 µM | 96.9% | CC(=O)C1=C(C)N(c2cccc(C(F)(F)F)c2)C(=O)N[C@@H]1c1ccc(C#N)nc1 |
| binding |  | 1 µM | 82% | CN(C)c1ncc(F)c(-c2cnn3ncccc23)n1 |
| cell-free assay | competition with immobilised ligand | 1 µM | 100% | CC(=O)c1c(NS(C)(=O)=O)c2cc(-c3ccc(Cl)cc3)c(-c3ccc(Cl)cc3Cl)nc2n(C)c1=O |
| binding |  | 1 µM | 97% | N[C@H]1CCN(c2nccc(-c3cnn4ncccc34)n2)C1 |
| cell-free assay | competition with immobilised ligand | 1 µM | 100% | CS(=O)(=O)c1cc(C2(NC(=O)c3cncc4c3cnn4-c3ccc(F)cc3)CC2)ccn1 |
| binding |  | 1 µM | 100% | C[C@@H]1CCN(c2nccc(-c3cnn4ncccc34)n2)C1 |
| cell-free assay | competition with immobilised ligand | 1 µM | 74% | COc1ccc2cc(OCC3(C(=O)O)CN(C(=O)c4ccc(F)cc4)C3)ccc2c1 |
| binding | competition with immobilised ligand | 1 µM | 100% | O=C(Nc1c[nH]nc1C(=O)NC1CCNCC1)c1cc(F)cc(F)c1 |
| binding |  | 1 µM | 100% | CN(c1nccc(-c2cnn3ncccc23)n1)C1CC1 |
| binding | competition with immobilised ligand | 1 µM | 84% | Cc1cnc(Nc2ccc(C(=O)N3CCC(N4CCCC4)CC3)cc2)nc1-c1cc2ccccc2s1 |
| binding |  | 1 µM | 100% | COc1ccnn2ncc(-c3ccnc(N(C)C)n3)c12 |
| cell-free assay | competition with immobilised ligand | 5 µM | 90% | FC(F)(F)Oc1cccc(-c2cnc3ccc(-c4ccncc4)nn23)c1 |
